# Experimental data pooled from the literature.
# Each line is one published result; the experiments were not run side by side.
# CYP3A7: Cytochrome P450 3A7 (CYP3A7, Homo sapiens, UniProt P24462)
Compound,tested on,test,test system,setting,measurement,result
CCN(CCN)c1ccc(Nc2cc(NC3CC3)n3ncc(C#N)c3n2)cc1-n1cnnc1,,metabolic stability,"male CD-1 mouse, liver microsomes","5 µM, 30 min, pH 7.4",compound remaining,92%
N#C[C@@]12C[C@@H]1[C@@H](n1cnc3c(N[C@@H](C4CCC4)C4CC4)nc(I)nc31)[C@H](O)[C@@H]2O,,metabolic stability,"rat, liver microsomes",1 h,compound remaining,72.9%
N#Cc1cnn2c(Nc3cn(CCN4CCCC4)cn3)cc(Nc3cccc(-n4cnnc4)c3)nc12,,metabolic stability,"male CD-1 mouse, liver microsomes","5 µM, 30 min, pH 7.4",compound remaining,67%
C=C[C@@H]1C[C@]1(NC(=O)[C@@H]1C[C@@H](Oc2ncc(OC)c3ccc(Cl)cc23)CN1C(=O)[C@@H](NC(=O)OC(C)(C)C)C(C)(C)C)C(=O)NS(=O)(=O)C1CC1,CYP3A7,"enzyme activity, inhibitor, fluorescence",,"20 µM, 10 min, pH 7.4",inhibition,≥ 50%
N#Cc1cnn2c(NC3CC3)cc(Nc3ccc(N4CCC[C@H](N)C4)c(-n4cnnc4)c3)nc12,,metabolic stability,"male CD-1 mouse, liver microsomes","5 µM, 30 min, pH 7.4",compound remaining,98%
Oc1ccccc1/C=N/c1c(-c2ccccc2)nc2ccc(Cl)cn12,MT4,"cell growth or viability, MTT",,5 days,CC50,17.9 µg/mL
Cc1cnc(C(=O)N[C@H]2CCCCC/C=C\[C@@H]3C[C@@]3(C(=O)NS(=O)(=O)C3CC3)NC(=O)[C@@H]3C[C@@H](Oc4nc5ccccc5c5ccccc45)CN3C2=O)cn1,CYP3A7,"enzyme activity, inhibitor",,"pH 7.4, with preincubation",KI (inactivation),4.66 µM
N#Cc1cnn2c(Nc3cn(CCN4CCOCC4)cn3)cc(Nc3cccc(-n4cnnc4)c3)nc12,,metabolic stability,"male CD-1 mouse, liver microsomes","5 µM, 30 min, pH 7.4",compound remaining,81%
O=[N+]([O-])c1ccc(/C=N/c2c(-c3ccccc3)nc3ccc(Cl)cn23)cc1,MT4,"cell growth or viability, MTT",,5 days,CC50,> 125 µg/mL
Cc1ccc(Cn2cc(C(=O)NN)c(=O)c3cc(Oc4ccccc4)ccc32)cc1,,metabolic stability,"male rat, liver microsomes","1 µM, 30 min",compound remaining,> 99%
O=[N+]([O-])c1ccccc1/C=N/c1c(-c2ccccc2)nc2ccc(Cl)cn12,MT4,"cell growth or viability, MTT",,5 days,CC50,> 125 µg/mL
COc1ccc2c(O[C@@H]3C[C@H]4C(=O)N[C@]5(C(=O)NS(=O)(=O)C6CC6)C[C@H]5/C=C\CCCCN(C)C(=O)[C@@H]4C3)cc(-c3nc(C(C)C)cs3)nc2c1C,CYP3A7,"enzyme activity, inhibitor, fluorescence",,"20 µM, 10 min, pH 7.4",inhibition,≥ 50%
